Test results published in paper PMC6982535 (Science (New York, N.Y.), 2019).

Columns and labels:
Format in all cases: cell-based
[1] = target: T1, TREK-2 (Homo sapiens, UniProt P57789); assay: TREK-2 channel currents, BL-1249 dose-response ± TEA or THexA; conditions: extended screening; result in words
T1 sequence (P57789 1-538): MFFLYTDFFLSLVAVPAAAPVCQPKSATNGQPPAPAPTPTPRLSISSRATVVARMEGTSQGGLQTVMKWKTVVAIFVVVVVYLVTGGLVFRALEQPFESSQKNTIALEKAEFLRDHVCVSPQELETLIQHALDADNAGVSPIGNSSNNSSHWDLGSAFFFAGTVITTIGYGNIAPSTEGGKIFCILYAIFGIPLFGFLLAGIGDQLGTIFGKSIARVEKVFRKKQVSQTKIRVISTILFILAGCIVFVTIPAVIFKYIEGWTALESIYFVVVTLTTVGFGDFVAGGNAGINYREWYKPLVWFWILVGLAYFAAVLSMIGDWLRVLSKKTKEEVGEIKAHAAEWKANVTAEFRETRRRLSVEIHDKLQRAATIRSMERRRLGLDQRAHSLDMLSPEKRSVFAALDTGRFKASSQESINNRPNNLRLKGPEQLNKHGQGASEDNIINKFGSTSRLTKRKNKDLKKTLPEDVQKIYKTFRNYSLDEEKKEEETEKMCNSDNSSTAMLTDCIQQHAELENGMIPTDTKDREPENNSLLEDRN
How it was run: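 TREK-2 concentration-response curves for test compound were run with and without intracellular blocker: 100 mM TEA (n ≥ 12) or 5 μM THexA (n ≥ 13). Inhibition of basal current by each blocker was also quantified.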

[2] = target: T2, TRAAK (Homo sapiens, UniProt Q9NYG8); assay: Extended screening of K2P channels with BL-1249: TRAAK; conditions: result in words
T2 sequence (Q9NYG8 1-393): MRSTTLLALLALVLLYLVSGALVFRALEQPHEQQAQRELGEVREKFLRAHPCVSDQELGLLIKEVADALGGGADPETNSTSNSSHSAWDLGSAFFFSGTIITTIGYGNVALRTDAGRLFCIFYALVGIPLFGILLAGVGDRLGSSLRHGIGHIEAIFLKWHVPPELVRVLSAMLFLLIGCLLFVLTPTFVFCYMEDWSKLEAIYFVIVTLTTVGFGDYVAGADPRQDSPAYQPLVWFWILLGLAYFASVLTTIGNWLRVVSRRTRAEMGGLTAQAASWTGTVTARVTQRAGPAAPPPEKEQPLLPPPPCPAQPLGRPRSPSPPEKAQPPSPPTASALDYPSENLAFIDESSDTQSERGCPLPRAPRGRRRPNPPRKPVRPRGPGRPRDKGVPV

[3] = target: T3, THIK-1 (Homo sapiens, UniProt Q9HB14); assay: Extended screening of K2P channels with BL-1249: THIK-1; conditions: result in words
T3 sequence (Q9HB14 1-408): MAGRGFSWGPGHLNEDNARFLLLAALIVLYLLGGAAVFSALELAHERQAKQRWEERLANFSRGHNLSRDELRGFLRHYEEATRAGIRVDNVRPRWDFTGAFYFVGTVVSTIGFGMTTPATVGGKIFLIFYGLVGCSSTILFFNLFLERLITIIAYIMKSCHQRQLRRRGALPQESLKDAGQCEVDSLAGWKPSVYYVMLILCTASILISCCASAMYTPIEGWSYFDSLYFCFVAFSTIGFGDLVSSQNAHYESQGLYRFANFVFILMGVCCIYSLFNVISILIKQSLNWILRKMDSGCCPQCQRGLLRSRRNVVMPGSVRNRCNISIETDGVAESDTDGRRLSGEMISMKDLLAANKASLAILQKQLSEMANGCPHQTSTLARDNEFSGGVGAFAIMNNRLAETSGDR

[4] = target: Kv1.1 (Homo sapiens, UniProt Q09470); assay: BL-1249 on helix bundle-crossing gated channel Kv1.1; conditions: result in words
[5] = target: Kv1.5 (Homo sapiens, UniProt P22460); assay: BL-1249 on helix bundle-crossing gated channel Kv1.5; conditions: result in words
[6] = system: CNG channels; assay: BL-1249 on CNG channels; conditions: result in words
[7] = target: T4, TREK-1 L304C (Homo sapiens, UniProt O95069, L304C); assay: Cysteine-modification protection: MTS-TBAO modification of TREK-1 L304C; conditions: 10 μM MTS-TBAO; BL-1249 50 μM, ML335 50 μM, 2-APB 1 mM; result in words
T4 sequence (O95069 1-426 L304C): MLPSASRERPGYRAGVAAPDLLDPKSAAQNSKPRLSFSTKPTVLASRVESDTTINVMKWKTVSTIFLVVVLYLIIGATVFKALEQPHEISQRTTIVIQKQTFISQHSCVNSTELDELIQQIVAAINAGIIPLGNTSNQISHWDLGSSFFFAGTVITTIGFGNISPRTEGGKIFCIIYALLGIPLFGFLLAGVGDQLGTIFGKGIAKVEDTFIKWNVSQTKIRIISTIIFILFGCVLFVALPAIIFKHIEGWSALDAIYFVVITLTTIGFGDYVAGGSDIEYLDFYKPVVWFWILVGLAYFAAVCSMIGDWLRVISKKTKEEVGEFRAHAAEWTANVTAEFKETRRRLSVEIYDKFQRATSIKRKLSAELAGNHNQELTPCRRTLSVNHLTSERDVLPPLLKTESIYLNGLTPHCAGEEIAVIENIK

[8] = target: T1, TREK-2; assay: Single channel recordings of TREK-2 expressed in HEK293 cells; conditions: TREK-2 in HEK293 cells

Kv1.5, sequence (P22460 whole entry): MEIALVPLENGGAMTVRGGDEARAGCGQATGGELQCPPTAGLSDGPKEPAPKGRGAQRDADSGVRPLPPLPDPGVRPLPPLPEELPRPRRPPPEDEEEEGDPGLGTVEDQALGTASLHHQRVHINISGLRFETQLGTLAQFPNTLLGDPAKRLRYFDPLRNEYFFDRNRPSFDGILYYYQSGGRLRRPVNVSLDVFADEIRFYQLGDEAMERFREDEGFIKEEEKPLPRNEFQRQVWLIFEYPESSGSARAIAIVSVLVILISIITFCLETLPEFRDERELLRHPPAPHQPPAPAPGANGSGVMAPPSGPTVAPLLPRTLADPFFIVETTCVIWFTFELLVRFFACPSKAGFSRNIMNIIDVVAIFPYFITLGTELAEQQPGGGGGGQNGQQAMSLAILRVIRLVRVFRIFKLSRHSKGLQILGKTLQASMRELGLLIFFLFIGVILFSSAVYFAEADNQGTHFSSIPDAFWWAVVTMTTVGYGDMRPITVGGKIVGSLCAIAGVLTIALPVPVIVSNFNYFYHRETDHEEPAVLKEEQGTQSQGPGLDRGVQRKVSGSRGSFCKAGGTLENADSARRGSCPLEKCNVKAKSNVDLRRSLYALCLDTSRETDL
Kv1.1, sequence (Q09470 whole entry): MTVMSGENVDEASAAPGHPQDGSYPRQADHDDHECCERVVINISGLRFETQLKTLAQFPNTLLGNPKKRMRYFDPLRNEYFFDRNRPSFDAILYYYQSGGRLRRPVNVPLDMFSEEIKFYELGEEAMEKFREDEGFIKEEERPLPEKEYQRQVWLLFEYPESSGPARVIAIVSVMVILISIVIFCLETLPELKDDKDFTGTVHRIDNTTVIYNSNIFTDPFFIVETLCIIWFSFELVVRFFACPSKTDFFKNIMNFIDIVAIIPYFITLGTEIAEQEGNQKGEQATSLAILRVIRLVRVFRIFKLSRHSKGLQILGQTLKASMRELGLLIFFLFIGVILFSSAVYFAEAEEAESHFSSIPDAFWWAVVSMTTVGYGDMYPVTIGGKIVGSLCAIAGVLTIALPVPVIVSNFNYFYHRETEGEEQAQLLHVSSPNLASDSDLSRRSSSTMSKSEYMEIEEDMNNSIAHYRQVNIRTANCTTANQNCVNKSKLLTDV

activation of TREK-2 [1]: potent activation | activation of TRAAK [2]: potent activation | activation of THIK-1 [3]: potent activation | activation of Kv1.1 [4]: not activated | activation of Kv1.5 [5]: not activated | time course of irreversible pore blockade by MTS-TBAO [7]: markedly slowed | single channel amplitude, outward ([8]; +100 mV, with BL-1249 (basal 17.7 ± 1.3), n = 7): 21.7 ± 1.4 pA | single channel amplitude, inward ([8]; -100 mV, with BL-1249 (basal -29.3 ± 1.5), n = 7): -34.1 ± 1.9 pA | open probability ([8]; result in words): increase in open probability
Structure (SMILES): c1ccc(-c2nn[nH]n2)c(Nc2cccc3c2CCCC3)c1 [BL-1249]
activation of CNG channels [6]: not activated
